{"source": "the RNAGym collection of RNA variant scans (doi:10.1126/science.aae0568)", "parents": {"B1": {"name": "tRNA (parent)", "chain": "GUUCCGUUGGCGUAAUGGUAACGCGUCUCCCUCCUAAGGAGAAGACUGCGGGUUCGAGUCCCGUACGGAACG"}}, "note": "This sample holds only a part of the variants without activity.", "data": [{"variants_of": "B1", "assay": "yeast fitness relative to wild type (ratio to wild type); higher = fitter; tRNA-Arg(CCU), competitive growth, 37 C, YPD", "procedure,_shortened": "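The tRNA-Arg(CCU) gene variants were made by chemical synthesis with a 3% per-site mutation rate at 69 sites and inserted at the native genomic locus of Saccharomyces cerevisiae. After pooling, the strains were competed in YPD at 37°C for 24 hours in six parallel replicates. Gene amplicons from the start population and each end population were read by 100-nucleotide paired-end sequencing, and Darwinian fitness relative to wild type was taken from genotype frequency changes. Genotypes needed ≥ 100 starting reads, and estimates < 0.5 were set to 0.5.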", "values": [{"variant": "GUGCCGUUGGCGUAAUGGUAACGGGUCUCCCUCCUAAGGAGAAGACUGUGGGUUGGAAUCCCGUACGGAACG", "yeast fitness": "≤ 0.5"}, {"variant": "GUUCCGUUCGCGUAAUGGUAACACGUCUCCCUCCUAAGGCGAAGCCUGCGGGUUCGAGUCCCGUACGGAACG", "yeast fitness": "≤ 0.5"}, {"variant": "GUUCCGUUGGCGUAAUGGGAACGCGUCUCCCUCCUAAGGAGAAGACUGCGGGUUCGAGUCCCGUACGGAACG", "yeast fitness": 0.975}, {"variant": "GUUCCGUUGGCGUAAUGGUAACGCGUCUCCCUCCUAAGGACAAGAAUGCGGGUUCGAGUCCGGUACGGAACG", "yeast fitness": 0.551}, {"variant": "GUUCCGUUGGCGUAAUGGUCACGCGUCCCCCUCCUAAGGAGAAGACUGCGGGUUCGAGUCCCGUGCGGAACG", "yeast fitness": 0.661}, {"variant": "GUUCCGUUGCCGUAAUGGUAACGCGUCUCCCUCCUAAGGAGAAGACUGCGGGUUCGACUCCCGUACGGAACG", "yeast fitness": 0.722}, {"variant": "GUUCCGUAGGCGUAAUGGUAACGAGUCUCCCUCCUAAGGAGAAGACUGCGGCUUCGAGUCCCGUACGGAACG", "yeast fitness": "≤ 0.5"}, {"variant": "GUUCCGUUGGCGUAAUGGUAACGCGUCUCCCUCCUAAGGAGAAGAGUGUGGGUUCGAGUCCCGUACGCAACG", "yeast fitness": 0.653}, {"variant": "GUUCCGUUGGCGUAAUGGUAACGCGUCUCCGUCCUAAGGAGAAGACUGCGGGAUCGAGUCCCGUACGGAACG", "yeast fitness": 0.694}, {"variant": "GUUCCGUUGGCGUAAUGGUAACGUGUCUCCCUCCUAAGGAGAAGACUGCGGGUUAGAGUCCCGUACGGAACG", "yeast fitness": 0.655}, {"variant": "GUUCCGUUGGGGUACUGGUAACGCGUCUCCCUCUUAAGGAGAAGACUACGGGUUUGAGUCCCGUACGGAACG", "yeast fitness": 0.759}, {"variant": "GUUUCGUUGGGGUAAUGGUAACGCGUCUACCUCCUAAGGAGAAGACUGCGGGUUCGAGUCCCGUACGGAACG", "yeast fitness": 0.597}, {"variant": "GUUCCGUCGGCGUAAUGGUAACGCGUCUCCCUCCUAAGGAGUAGACUGCGGGAUCGAGUCCCGUACGGAACG", "yeast fitness": "≤ 0.5"}, {"variant": "GUUCCGUUGGCGUAACGGUAACGCGUCUUCCUCCUAAGGAGAAGACUGCGGGUUCGAAUCCCGUACGGUACG", "yeast fitness": 0.577}, {"variant": "GGUCCGUUGGGGUAAUGGUAACGCGUCUCGCUCCUAAGGAGAAGACUGCGGGUUCGAGUCCCGUACGGAACG", "yeast fitness": 0.614}, {"variant": "GUUCCGUCGGCGUAAUGGUAACGCGUCUCCCUCCUAAGGAGAAGACUGCGGGUUCGAGUCCCGUACUGAACG", "yeast fitness": 0.862}, {"variant": "GUUCCGUUGGCGUAAUGGUAACGCGUCUCCCUCCUGAGGAGAAGGCUGUGGGUUCGAGUCCCGUACGGAACG", "yeast fitness": 0.578}, {"variant": "GUUCCGUAGGCGUAAUGAUAACGCGUCUCCCUCCUAAGGAGAAGACGGCGGGUACGAGUCCCGUACGGAACG", "yeast fitness": "≤ 0.5"}, {"variant": "GUUCCGUUGGCGUAAUGGUAACGCGUCUCCCUCCUAAGGAGGUGACGGCGGGUUCGAGUCGCGUACAGAACG", "yeast fitness": "≤ 0.5"}, {"variant": "GUUCCGUUGGCGUAAUGGUAAGGCGGCUCCCUCCUAAGGAGAAGACUGCGGGUUCGAGUCCCGUAUGGAACG", "yeast fitness": "≤ 0.5"}, {"variant": "GUUCCGUUGGCGUAAUGGUAACGCGUUUCUCUCCUAAGGAGAAGACUGCGGGUUCGAGUCCAGUACGGAACG", "yeast fitness": 0.564}, {"variant": "GUUCCGUUGGCGUAAUGGUAACGUGUCUCCCUCCUAAGGAGAAGACUGUGGGUGCGAGUCCCGUACGGAACG", "yeast fitness": 0.588}, {"variant": "GUUCCGUUGGCGAAAUGGUAACGCGUCUCUCUCCUAACGAGAAGACUGAGGGUUCGAGUCCCGUACGGAACG", "yeast fitness": "≤ 0.5"}, {"variant": "GUUCCGUUGGCGUAAUGGUAACGAGUCUCCGUCCUAACGAGAAGACUGCGGGUUCGAGUCCCGUACGGAACG", "yeast fitness": "≤ 0.5"}, {"variant": "GUUCCGUUGGCGUAAUGGUAACGCGUCUCCCUCCUACGGAGAAGACUGUGGGUUCGAGUGCCGUACGGAACG", "yeast fitness": "≤ 0.5"}, {"variant": "GUUCGGUUGGCGUAAUGGUUACGCGUCUCCCUCCUAAGGAGAAGACUGCGCGUUCGAGUCCCGUACGGAACG", "yeast fitness": "≤ 0.5"}, {"variant": "GUUCCGUUGGCGAAAUGGUACCGCGUCUCCCUCCUAAGGAGAAAACUGCGGGUUCGAGUCCCGUACGGAACG", "yeast fitness": "≤ 0.5"}, {"variant": "GUUCCGUUGCAGUAAUGCUAACGUGUCUCCCUCCUAAGGAGAAGACUGCGGGUUCGAGUCCCGUAUGGAACG", "yeast fitness": 0.529}, {"variant": "GUUCCGUUGGCGUAAUGGUAACGCGUGUCCCUCCUAAGGAGAAGACUGCGGGUUCGAGUCCCGUACGGAGCG", "yeast fitness": 0.718}, {"variant": "GUUCCGUUGACGUAAUGGUAACGCAUCUCCCUCCUAAGGACAAGACUGCGGGUGCGAGUCUCGUACGGAACG", "yeast fitness": 0.551}, {"variant": "GUGCCGUUGGCGUAAUGGUAACGCGUCUCCCUCCAAAGGAGAAGACUGCGGGUUCGAGUCCCGUACGGAGCG", "yeast fitness": "≤ 0.5"}, {"variant": "GUUCCGUUGGCGUUAUGGUAACGCGUCUCCCUCCUAAGGAGUAGACUGCGGGUUCGAGUCCCGUGCGGCACG", "yeast fitness": "≤ 0.5"}, {"variant": "GUUCCGUUGGCGUAAUGGUAACGCGUCUCCCUCCUAAGGAGAAGACUGCGGGUUCGCAUCCCGUACGGACCG", "yeast fitness": "≤ 0.5"}, {"variant": "GUUCCGUUGGCGUAAUGGUAAUGCGUCUCCCACCUAAGGAGAAGACUGCGGGUUCGAGUCCCGUACGGAACG", "yeast fitness": 0.733}, {"variant": "GUUCCGUUGGCGUAAUGGUAUCGUGUCUCCCUCCUAAGGAGAAGACUGCGGGUUCGAGUCUCGUAUGGAACG", "yeast fitness": "≤ 0.5"}, {"variant": "GUUCCGUUGGCGUAAUGCUAUCGCGUUUCCCUCCUAAGGAGAAGACUGCGGGUUCGAGUCCCGUACGGAACG", "yeast fitness": "≤ 0.5"}, {"variant": "GUUCCGUUGGCGUAAUGGUAACGGGUCUCCCUCCUAGGGAGAAGACUGCGGGUUCGAGUCCCGUACGGAACG", "yeast fitness": 0.612}, {"variant": "GUUCCGUUGGCGCAAUGGUAACGCGUCUCCCUCCUAAGGAGAAGACUGCGGGUUAGAGUCCCGUUCGGAACG", "yeast fitness": "≤ 0.5"}]}]}
